Results reported in ChEMBL document CHEMBL4376840, “Application of Fluorine- and Nitrogen-Walk Approaches: Defining the Structural and Functional Diversity of 2-Phenylindole Class of Cannabinoid 1 Receptor Positive Allosteric Modulators” (J Med Chem, 2020).
pEC50: −log10 of the molar value.

Legend:
Cannabinoid receptor 1 [1] = target: T1, Cannabinoid receptor 1 (Homo sapiens, UniProt P21554); assay: Positive allosteric modulatory activity at human CB1R expressed in CHO-K1 cells assessed as increase in CP55940-induced inhibition of forskolin-stimulated cAMP production after 30 mins in presence of CP55940 at EC20 concentration by hit-hunter cAMP assay; format: functional, cell-based
T1 sequence (P21554 whole entry): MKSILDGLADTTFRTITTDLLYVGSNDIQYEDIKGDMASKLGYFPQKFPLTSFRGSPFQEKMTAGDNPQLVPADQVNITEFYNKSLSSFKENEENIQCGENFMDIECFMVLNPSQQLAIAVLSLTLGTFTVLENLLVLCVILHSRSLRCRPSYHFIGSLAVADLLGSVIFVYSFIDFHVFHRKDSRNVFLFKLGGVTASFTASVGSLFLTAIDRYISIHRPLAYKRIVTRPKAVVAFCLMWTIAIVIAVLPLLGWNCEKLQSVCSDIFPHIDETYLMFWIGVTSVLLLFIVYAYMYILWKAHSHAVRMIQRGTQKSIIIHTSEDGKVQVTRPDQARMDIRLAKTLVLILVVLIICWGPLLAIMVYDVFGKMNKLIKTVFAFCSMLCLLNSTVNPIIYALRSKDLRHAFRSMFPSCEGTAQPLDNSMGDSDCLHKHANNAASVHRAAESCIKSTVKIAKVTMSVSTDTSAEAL
Method in brief: (§1)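 Read-out was chemiluminescent cAMP detection, fit with a variable-slope 4-parameter regression. n = 1–3 independent experiments in duplicate.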

Cannabinoid receptor 1 [2] = target: T1, Cannabinoid receptor 1; assay: Positive allosteric modulatory activity at human CB1R expressed in CHO-K1 cells assessed as increase in CP55940-induced beta-arrestin2 recruitment after 90 mins in presence of CP55940 at EC20 concentration by pathhunter beta-arrestin assay; format: cell-based
Method in brief: (§2)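 Read-out was chemiluminescent β-arrestin2 recruitment, fit with a 4-parameter regression. n = 1–3 independent experiments in duplicate.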

Cannabinoid receptor 1 [3] = target: T1, Cannabinoid receptor 1; assay: Positive allosteric modulatory activity at human CB1R expressed in CHO-K1 cells assessed as increase in CP55940-induced beta-arrestin2 recruitment after 90 mins in presence of CP55940 at EC20 concentration by pathhunter beta-arrestin assay relative to control; format: cell-based; method in brief: as §2
Cannabinoid receptor 1 [4] = target: T1, Cannabinoid receptor 1; assay: Positive allosteric modulatory activity at human CB1R expressed in CHO-K1 cells assessed as increase in CP55940-induced inhibition of forskolin-stimulated cAMP production after 30 mins in presence of CP55940 at EC20 concentration by hit-hunter cAMP assay relative to control; format: functional, cell-based; method in brief: as §1
Cannabinoid receptor 1 [5] = target: T1, Cannabinoid receptor 1; assay: Allosteric agonist activity at human CB1R expressed in CHO-K1 cells assessed as inhibition of forskolin-induced cAMP accumulation by measuring cAMP accumulation at minimal level at higher concentrations after 90 mins by hit-hunter cAMP assay relative to forskolin; format: functional, cell-based
Method in brief: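 HitHunter CHO-K1 hCB1R cells (20,000/well) were held overnight in Opti-MEM with 1% FBS. They were then co-treated at 37°C with 10 μM forskolin plus compound alone (0.10 nM – 10 μM) for 90 min. Chemiluminescent cAMP detection followed (two 60-min room-temperature steps). Data as % forskolin, variable-slope 4-parameter fit; Emin is the lower plateau. n ≥ 6, triplicate.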

[6] = target: Cannabinoid receptor 1 (Rattus norvegicus) (UniProt P20272); assay: Positive allosteric modulatory activity at N-terminal GFP-tagged rat CB1R receptor expressed in HEK293 cells assessed as leftward shift in CP55940 dependent concentration response curve for inhibition of forskolin-induced cAMP accumulation after 30 mins by TR-FRET assay; format: functional, cell-based
Cannabinoid receptor 1 (Rattus norvegicus), sequence (P20272 whole entry): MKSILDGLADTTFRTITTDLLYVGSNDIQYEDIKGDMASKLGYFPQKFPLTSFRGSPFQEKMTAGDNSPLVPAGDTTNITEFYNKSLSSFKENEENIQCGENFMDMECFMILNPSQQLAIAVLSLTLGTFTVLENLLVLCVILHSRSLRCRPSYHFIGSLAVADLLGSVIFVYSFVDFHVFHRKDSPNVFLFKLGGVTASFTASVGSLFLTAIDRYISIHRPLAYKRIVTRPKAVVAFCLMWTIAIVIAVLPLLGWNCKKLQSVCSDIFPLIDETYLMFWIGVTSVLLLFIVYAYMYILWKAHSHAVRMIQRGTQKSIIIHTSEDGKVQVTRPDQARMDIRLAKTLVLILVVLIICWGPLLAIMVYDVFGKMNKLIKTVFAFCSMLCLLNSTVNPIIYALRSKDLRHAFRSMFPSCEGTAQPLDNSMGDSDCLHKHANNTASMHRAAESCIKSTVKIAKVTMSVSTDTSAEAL

Cannabinoid receptor 1 [7] = target: T1, Cannabinoid receptor 1; assay: Positive allosteric modulatory activity at human CB1R expressed in CHO-K1 cells assessed as increase in CP55940-induced inhibition of forskolin-induced cAMP accumulation by measuring cAMP accumulation at minimal level at higher concentration after 90 mins in presence of 100 nM CP55940 by hit-hunter cAMP assay relative to forskolin; format: functional, cell-based
Method in brief: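 Uses the HitHunter CHO-K1 hCB1R cAMP set-up above. […] Data normalized to % forskolin, 4-parameter fit. n ≥ 6, triplicate.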

Cannabinoid receptor 1 [8] = target: T1, Cannabinoid receptor 1; assay: Allosteric agonist activity at human CB1R expressed in CHO-K1 cells assessed as increase in beta arrestin2 recruitment after 90 mins by pathhunter beta-arrestin assay relative to CP55940; format: cell-based
Method in brief: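 PathHunter CHO-K1 hCB1R cells (20,000/well) were held overnight in Opti-MEM with 1% FBS. Compound alone (0.10 nM – 10 μM) was given at 37°C for 90 min, then detection solution for 60 min at room temperature and chemiluminescence was read.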

Cannabinoid receptor 1 [9] = target: T1, Cannabinoid receptor 1; assay: Agonist activity at human CB1 receptor expressed in CHO cell membranes assessed as increase in G-protein coupling by measuring [35S]GTPgammaS binding after 90 mins in presence of [35S]GTPgammaS by liquid scintillation analysis relative to control; format: functional
Method in brief: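 [35S]GTPγS binding to G protein in membranes from CHO cells stably expressing human CB1R, with test compound given alone. Data fit to a variable-slope 4-parameter nonlinear regression. n = 4–6 independent experiments in duplicate.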

[10] = target: Cannabinoid receptor 1 (Rattus norvegicus) (UniProt P20272); assay: Positive allosteric modulatory activity at N-terminal GFP-tagged rat CB1R receptor expressed in HEK293 cells assessed as downward shift in CP55940 dependent concentration response curve for inhibition of forskolin-induced cAMP accumulation after 30 mins by TR-FRET assay; format: functional, cell-based
Cannabinoid receptor 1 [11] = target: T1, Cannabinoid receptor 1; assay: Positive allosteric modulatory activity at human CB1R expressed in CHO-K1 cells assessed as maximal increase in CP55940-induced beta arrestin2 recruitment after 90 mins in presence of 100 nM CP55940 by pathhunter beta-arrestin assay relative to CP55940; format: cell-based
[12] = buffer, pH 7.4, 24 h
[13] = target: Cannabinoid receptor 1 (Rattus norvegicus) (UniProt P20272); assay: Allosteric agonist activity at N-terminal GFP-tagged rat CB1R expressed in HEK293 cells assessed as inhibition of forskolin-induced cAMP production by measuring cAMP accumulation at minimal level at higher concentrations after 30 min by TR-FRET assay relative to forskolin; format: functional, cell-based
Method in brief: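 HEK293 cells stably expressing N-terminal GFP-tagged rat CB1R were trypsin-EDTA dissociated and resuspended in HBSS with 0.1% BSA and 0.5mM IBMX at 500 cells/well. Cells got 5μM forskolin plus compound (1 pM – 10 μM) alone for 30 min. 4-parameter fit; Emin is the lower plateau. n ≥ 3, triplicate.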

## O=[N+]([O-])CC(c1ccccc1F)c1c(-c2ccccc2)[nH]c2ccccc12 (configuration not stated)
Cannabinoid receptor 1 [1]
  pEC50: 7.37
Cannabinoid receptor 1 [2]
  pEC50: 5.97
Cannabinoid receptor 1 [3]
  Emax: 63%
Cannabinoid receptor 1 [4]
  Emax: 110%

## O=[N+]([O-])CC(c1ccccc1)c1c(-c2ccccc2)[nH]c2ccc(F)cc12 (configuration not stated)
Cannabinoid receptor 1 [1]
  pEC50: 6.72
Cannabinoid receptor 1 [2]
  pEC50: 6.13
Cannabinoid receptor 1 [3]
  Emax: 23%
Cannabinoid receptor 1 [4]
  Emax: 130%

## O=[N+]([O-])CC(c1ccc(F)cc1)c1c(-c2ccccc2)[nH]c2c(F)cccc12 (configuration not stated)
Cannabinoid receptor 1 [1]
  pEC50: 6.57
Cannabinoid receptor 1 [2]
  pEC50: 6.15
Cannabinoid receptor 1 [3]
  Emax: 27%
Cannabinoid receptor 1 [4]
  Emax: 121%

## O=[N+]([O-])CC(c1ccccc1)c1c(-c2ccc(F)cc2)[nH]c2ccccc12 (configuration not stated)
Cannabinoid receptor 1 [1]
  pEC50: 5.80
Cannabinoid receptor 1 [2]
  pEC50: < 5.00
Cannabinoid receptor 1 [3]
  Emax: -2.2%
Cannabinoid receptor 1 [4]
  Emax: 120%

## O=[N+]([O-])CC(c1ccccc1)c1c(-c2ccccc2)[nH]c2ccccc12 (racemic)
Cannabinoid receptor 1 [5]
  Emin: 1.8%
[6]
  Activity: Dose-dependent effect
Cannabinoid receptor 1 [7]
  Emin: 21%
Cannabinoid receptor 1 [8]
  Emax: 27%
Cannabinoid receptor 1 [9]
  Emax: 28%
[10]
  Activity: Dose-dependent effect
Cannabinoid receptor 1 [3]
  Emax: 46%
Cannabinoid receptor 1 [11]
  Emax: 72%

## O=[N+]([O-])CC(c1ccccc1)c1c(-c2ccccc2)[nH]c2ncccc12 (configuration not stated)
Cannabinoid receptor 1 [1]
  pEC50: 5.96
Cannabinoid receptor 1 [2]
  pEC50: < 5.00
Cannabinoid receptor 1 [3]
  Emax: 7%
[12]
  Therm_solubility: 159 µM
Cannabinoid receptor 1 [4]
  Emax: 39%

## O=[N+]([O-])CC(c1ccccc1)c1c(-c2ccccc2)[nH]c2cnccc12 (configuration not stated)
Cannabinoid receptor 1 [1]
  pEC50: 6.35
Cannabinoid receptor 1 [2]
  pEC50: < 5.00
Cannabinoid receptor 1 [3]
  Emax: 5.1%
[12]
  Therm_solubility: 6.8 µM
Cannabinoid receptor 1 [4]
  Emax: 5.2%

## O=[N+]([O-])CC(c1ccccc1F)c1c(-c2ccccc2)[nH]c2cc(F)ccc12 (configuration not stated)
Cannabinoid receptor 1 [1]
  pEC50: 7.24
Cannabinoid receptor 1 [2]
  pEC50: 5.94

## O=[N+]([O-])CC(c1ccncc1)c1c(-c2ccccc2)[nH]c2ccccc12 (configuration not stated)
Cannabinoid receptor 1 [1]
  pEC50: 6.29
Cannabinoid receptor 1 [2]
  pEC50: 5.40
Cannabinoid receptor 1 [3]
  Emax: 25%
[12]
  Therm_solubility: 36.7 µM
Cannabinoid receptor 1 [4]
  Emax: 110%

## O=[N+]([O-])CC(c1ccccn1)c1c(-c2ccccc2)[nH]c2ccccc12 (configuration not stated)
Cannabinoid receptor 1 [1]
  pEC50: 6.59
Cannabinoid receptor 1 [2]
  pEC50: < 5.00
Cannabinoid receptor 1 [3]
  Emax: 5.8%
[12]
  Therm_solubility: 2.8 µM
Cannabinoid receptor 1 [4]
  Emax: 130%

## O=[N+]([O-])CC(c1cccnc1)c1c(-c2ccccc2)[nH]c2ccccc12 (configuration not stated)
Cannabinoid receptor 1 [1]
  pEC50: 5.51
Cannabinoid receptor 1 [2]
  pEC50: < 5.00
Cannabinoid receptor 1 [3]
  Emax: -8.1%
[12]
  Therm_solubility: 1.1 µM
Cannabinoid receptor 1 [4]
  Emax: 170%

## O=[N+]([O-])CC(c1ccccc1)c1c(-c2ccccc2F)[nH]c2ccccc12 (configuration not stated)
Cannabinoid receptor 1 [1]
  pEC50: 5.85
Cannabinoid receptor 1 [2]
  pEC50: 6.15
Cannabinoid receptor 1 [3]
  Emax: 7%
Cannabinoid receptor 1 [4]
  Emax: 140%

## O=[N+]([O-])CC(c1ccccc1)c1c(-c2ccccc2)[nH]c2ccncc12 (configuration not stated)
Cannabinoid receptor 1 [1]
  pEC50: < 5.00
Cannabinoid receptor 1 [2]
  pEC50: < 5.00
Cannabinoid receptor 1 [3]
  Emax: 2.8%
[12]
  Therm_solubility: 23.6 µM
Cannabinoid receptor 1 [4]
  Emax: 4%

## O=[N+]([O-])CC(c1ccccc1F)c1c(-c2ccccc2)[nH]c2c(F)cccc12 (configuration not stated)
Cannabinoid receptor 1 [1]
  pEC50: 7.68
Cannabinoid receptor 1 [2]
  pEC50: 6.17

## O=[N+]([O-])CC(c1cccc(F)c1)c1c(-c2ccccc2)[nH]c2ccccc12 (configuration not stated)
Cannabinoid receptor 1 [1]
  pEC50: 6.14
Cannabinoid receptor 1 [2]
  pEC50: 5.60
Cannabinoid receptor 1 [3]
  Emax: 19%
Cannabinoid receptor 1 [4]
  Emax: 130%

## O=[N+]([O-])CC(c1ccccc1)c1c(-c2ccccc2)[nH]c2cc(F)ccc12 (configuration not stated)
Cannabinoid receptor 1 [1]
  pEC50: 6.96
Cannabinoid receptor 1 [2]
  pEC50: 5.96
Cannabinoid receptor 1 [3]
  Emax: 38%
Cannabinoid receptor 1 [4]
  Emax: 120%

## O=[N+]([O-])CC(c1ccccc1)c1c(-c2cccnc2)[nH]c2ccccc12 (configuration not stated)
Cannabinoid receptor 1 [1]
  pEC50: 5.96
Cannabinoid receptor 1 [2]
  pEC50: < 5.00
Cannabinoid receptor 1 [3]
  Emax: 9.2%
[12]
  Therm_solubility: 4.9 µM
Cannabinoid receptor 1 [4]
  Emax: 150%

## O=[N+]([O-])CC(c1ccccc1)c1c(-c2ccccc2)[nH]c2cccnc12 (configuration not stated)
Cannabinoid receptor 1 [1]
  pEC50: < 5.00
Cannabinoid receptor 1 [2]
  pEC50: 5.80
Cannabinoid receptor 1 [3]
  Emax: 30%
[12]
  Therm_solubility: 11.2 µM
Cannabinoid receptor 1 [4]
  Emax: 81%

## O=[N+]([O-])CC(c1ccc(F)cc1)c1c(-c2cccc(F)c2)[nH]c2cc(F)ccc12 (configuration not stated)
Cannabinoid receptor 1 [1]
  pEC50: 5.94
Cannabinoid receptor 1 [2]
  pEC50: 5.68
Cannabinoid receptor 1 [3]
  Emax: 56%
Cannabinoid receptor 1 [4]
  Emax: 91%

## CCCCCCC(C)(C)c1ccc([C@@H]2C[C@H](O)CC[C@H]2CCCO)c(O)c1
[13]
  Emin: 29%

## O=[N+]([O-])CC(c1ccccc1)c1c(-c2cccc(F)c2)[nH]c2ccccc12 (configuration not stated)
Cannabinoid receptor 1 [1]
  pEC50: 7.10
Cannabinoid receptor 1 [2]
  pEC50: 5.89

## O=[N+]([O-])CC(c1ccc(F)cc1)c1c(-c2ccccc2)[nH]c2cc(F)ccc12 (configuration not stated)
Cannabinoid receptor 1 [1]
  pEC50: 5.89
Cannabinoid receptor 1 [2]
  pEC50: 5.96
Cannabinoid receptor 1 [3]
  Emax: 32%
Cannabinoid receptor 1 [4]
  Emax: 47%

## O=[N+]([O-])CC(c1ccccc1)c1c(-c2ccccc2)[nH]c2c(F)cccc12 (configuration not stated)
Cannabinoid receptor 1 [1]
  pEC50: 7.66
Cannabinoid receptor 1 [2]
  pEC50: 6.12
Cannabinoid receptor 1 [3]
  Emax: 45%
Cannabinoid receptor 1 [4]
  Emax: 120%

## O=[N+]([O-])CC(c1ccc(F)cc1)c1c(-c2cccc(F)c2)[nH]c2c(F)cccc12 (configuration not stated)
Cannabinoid receptor 1 [1]
  pEC50: 6.64
Cannabinoid receptor 1 [2]
  pEC50: 5.96
Cannabinoid receptor 1 [3]
  Emax: 43%
Cannabinoid receptor 1 [4]
  Emax: 110%

## O=[N+]([O-])CC(c1ccccc1)c1c(-c2ccncc2)[nH]c2ccccc12 (configuration not stated)
Cannabinoid receptor 1 [1]
  pEC50: 5.51
Cannabinoid receptor 1 [2]
  pEC50: 5.80
Cannabinoid receptor 1 [3]
  Emax: 19%
[12]
  Therm_solubility: 2.1 µM
Cannabinoid receptor 1 [4]
  Emax: 88%

## O=[N+]([O-])CC(c1ccccc1)c1c(-c2ccccc2)[nH]c2cccc(F)c12 (configuration not stated)
Cannabinoid receptor 1 [1]
  pEC50: 6.89
Cannabinoid receptor 1 [2]
  pEC50: 6.05
Cannabinoid receptor 1 [3]
  Emax: 37%
Cannabinoid receptor 1 [4]
  Emax: 120%

## O=[N+]([O-])CC(c1ccc(F)cc1)c1c(-c2ccccc2)[nH]c2ccccc12 (configuration not stated)
Cannabinoid receptor 1 [1]
  pEC50: 6.36
Cannabinoid receptor 1 [2]
  pEC50: < 5.00
Cannabinoid receptor 1 [3]
  Emax: 8%
Cannabinoid receptor 1 [4]
  Emax: 110%
